Measurements: ChEMBL document CHEMBL2069277, “Small molecules that regulate zymosan phagocytosis of macrophage through deactivation of Rho GTPases” (Bioorg Med Chem, 2012)
Activity calls are given as the source filed them. The calls are words filed in the database; no cut-off is given here.

Columns and labels:
[1] = system: RAW264.7; assay: Inhibition of zymosan phagocytosis in mouse RAW264.7 cells at 10 uM preincubated before zymosan addition by flow cytometry; type: functional, cell-based
Outline: (§1)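 CD11b+ peritoneal macrophages (4 × 10^6/well) or RAW264.7 cells (2 × 10^6/well) were adhered 2 h and pretreated 30 min (5, 10, 20 µM; screen at 10 µM). Cells were scraped, washed, and incubated with FITC-zymosan (5 particles/cell) for 1 h at 37 °C. After washing, uptake was read by flow cytometry as a phagocytic index relative to untreated cells. Cytochalasin D 5 µM was the control.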

[2] = system: Peritoneal macrophage cell; assay: Inhibition of zymosan phagocytosis in C57BL/6 mouse CD11b(+) peritoneal macrophages preincubated before zymosan addition by flow cytometry; type: functional, cell-based; outline: as §1
[3] = system: RAW264.7; assay: Inhibition of zymosan phagocytosis in mouse RAW264.7 cells preincubated before zymosan addition by flow cytometry; type: functional, cell-based; outline: as §1
[4] = system: RAW264.7; assay: Reduction in GTP-bound Rac1 protein expression in mouse RAW264.7 cells at 20 uM preincubated for 20 mins before zymosan exposure for 15 mins by Western blot based pull down assay; type: functional, cell-based
Outline: (§2)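 RAW264.7 cells were pretreated with 20 µM (20 min for Rac1 and Rac2; 5 min for Cdc42), then given zymosan 200 µg/ml for 15 min. GTP-bound Rac1, Rac2 and Cdc42 were pulled down with an active pull-down kit and western blotted. Bands were quantified by densitometry and normalized to β-actin.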

[5] = system: RAW264.7; assay: Reduction in GTP-bound Rac2 protein expression in mouse RAW264.7 cells at 20 uM preincubated for 20 mins before zymosan exposure for 15 mins by Western blot based pull down assay; type: functional, cell-based; outline: as §2
[6] = system: RAW264.7; assay: Reduction in GTP-bound Cdc42 protein expression in mouse RAW264.7 cells at 20 uM preincubated for 5 mins before zymosan exposure for 15 mins by Western blot based pull down assay; type: functional, cell-based; outline: as §2
[7] = Toxicity in zymosan-induced C57BL/6 mouse CD11b(+) peritoneal macrophages at 5 to 20 uM preincubated before zymosan addition; type: cell-based; details: peritoneal macrophage cell
[8] = system: RAW264.7; assay: Toxicity in zymosan-induced mouse RAW264.7 cells at 5 to 20 uM preincubated before zymosan addition; type: cell-based; details: raw264.7, 20 µM
[9] = system: Peritoneal macrophage cell; assay: Effect on TLR2 mRNA expression in C57BL/6 mouse CD11b(+) peritoneal macrophages at 20 uM preincubated for 30 mins before zymosan exposure for 6 hrs by real-time PCR
[10] = system: Peritoneal macrophage cell; assay: Effect on TLR6 mRNA expression in C57BL/6 mouse CD11b(+) peritoneal macrophages at 20 uM preincubated for 30 mins before zymosan exposure for 6 hrs by real-time PCR
[11] = system: Peritoneal macrophage cell; assay: Effect on TLR1 mRNA expression in C57BL/6 mouse CD11b(+) peritoneal macrophages at 20 uM preincubated for 30 mins before zymosan exposure for 6 hrs by real-time PCR
[12] = system: Peritoneal macrophage cell; assay: Effect on Dectin-1 mRNA expression in C57BL/6 mouse CD11b(+) peritoneal macrophages at 20 uM preincubated for 30 mins before zymosan exposure for 6 hrs by real-time PCR
[13] = species on record: Mus musculus; assay: Inhibition of zymosan-induced PI3K in C57BL/6 mouse CD11b(+) peritoneal macrophages assessed as reduction in AKT Ser473 phosphorylation at 20 uM preincubated for 15 mins before zymosan exposure for 30 mins by Western blot
Outline: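 CD11b+ peritoneal macrophages from male C57BL/6 mice (thioglycollate-elicited; cells pooled from twenty mice) were pretreated with 20 µM for 15 min, then given zymosan 200 µg/ml for 30 min. Western blot for phospho-Akt (Ser473) and total Akt. p-Akt was quantified by densitometry and expressed as fold change.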

[14] = system: Peritoneal macrophage cell; assay: Inhibition of zymosan phagocytosis in C57BL/6 mouse CD11b(+) peritoneal macrophages at 20 uM preincubated before zymosan addition by flow cytometry; type: functional, cell-based; outline: as §1

CCCOc1ccc(-c2cccc(C(=O)NCCCN3CCCC3)c2)cc1
inhibition [1]: Active

CCCOc1ccc(-c2cccc(C(=O)NCCCN(CC)CC)c2)cc1
inhibition [2]: Dose-dependent effect
inhibition [3]: Dose-dependent effect
Activity [4]: Active
Activity [5]: Active
Activity [6]: Active
Activity [7]: Non-toxic
Activity [8]: Non-toxic
Activity [9]: inactive
Activity [10]: inactive
Activity [11]: inactive
Activity [12]: inactive

CCCOc1ccc(-c2cccc(C(=O)NCCN(CC)CC)c2)cc1
inhibition [1]: inactive

CCCOc1ccc(-c2cccc(C(=O)NCCCN3CCCCC3)c2)cc1
inhibition [1]: Active

CCCNC(=O)c1cccc(-c2ccc(OCCC)cc2)c1
inhibition [1]: Active

O=c1cc(N2CCOCC2)oc2c(-c3ccccc3)cccc12
inhibition [13]: Active
inhibition [14]: inactive

CCCOc1ccc(-c2cccc(C(=O)NCCCN(C)C)c2)cc1
inhibition [1]: Active

CCCOc1ccc(-c2cccc(C(=O)NCCCN3CCOCC3)c2)cc1
inhibition [1]: inactive
